Source: PubChem (several laboratories)
b-catenin transl: beta-catenin nuclear translocation modulation; HeLa beta-catenin nuclear translocation, immunofluorescence imaging; nuclear translocation activity, % at 5 µM; actives 0.3% (n = 190,000);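 active = nuclear translocation activity above 50% at 5 µM, with a well cell count of 50 or more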;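 also: per-cell ratio of nuclear to cytoplasmic median beta-catenin stain intensity; plate controls were DMSO negative control for no effect and GSK-3 inhibitor IX positive control for full effect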
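Test system: human HeLa cell line; Doses: 5 µM primary, 0.02–20 µM confirmation; Incubation: 24 h compound exposure, 37°C; Detection: beta-catenin immunofluorescence imaging with DAPI; Read-out: beta-catenin nuclear/cytoplasmic ratio, % activation.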
APP transl inh: APP translation inhibition | SH-SY5Y APP 5'UTR-luciferase reporter, luminescence | inhibition, % at 2 µM | actives 0.82% (n = 190,000) | AID 1285;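 active = inhibition above a set limit, derived from the sample mean plus 3 SD, cut at about 45% in these data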
Ba/F3 V617F tox: reduce viability of Ba/F3 cells dependent on JAK2V617F; actives 1.1% (n = 220,000); Ba/F3 EpoR-JAK2V617F viability, ATP luminescence; AID 1446; inhibition, % at 5.6 µM;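 active = inhibition above the campaign mean plus 3 SD over all tested compounds, cut at about 24% in these data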;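 also: cytokine-independent growth of Ba/F3 cells driven by EpoR plus mutant JAK2; 0% = DMSO-treated cells and 100% = JAK inhibitor I control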
MT stabilize HCS: microtubule stabilizers in HeLa cells; % tubulin-high responders, % at 10 µM; HeLa tubulin immunostaining HCS, 24 h; share of cells brighter than vehicle mean+2SD; actives 0.83% (n = 200,000);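 active = plate Z-score above 3 for both tubulin-high and condensed-nucleus cell shares, with cell loss under 80%, at 10 µM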;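 also: anti alpha tubulin signal scored within the nucleus-defined area of each cell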
BaF3 parental: counter-screen for JAK2V617F inhibitors: parental Ba/F3 viability inhibitors | inhibition, % at 5.6 µM | CellTiter-Glo ATP luminescence | actives 1.1% (n = 220,000) | AID 1486;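 active = inhibition above a per-campaign cutoff, the mean inhibition of all tested compounds plus 3 SD, cut at about 27% in these data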;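 also: 0% = DMSO wells and 100% = JAK Inhibitor I control wells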
L major viab: Leishmania major promastigote growth inhibition. Leishmania major promastigotes, resazurin fluorescence viability. inhibition, % at 10 µM. actives 9% (n = 200,000); in the data active = inhibition above about 50%;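 also: promastigotes grown with compound for 44 hours at 28 °C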
Starred values were filed as active, the others as inactive; . = not tested or not shown. In the library only some 9.6% were active in any assay of this set; here they are far more common.

SMILES	b-catenin transl	APP transl inh	Ba/F3 V617F tox	MT stabilize HCS	BaF3 parental	L major viab
COc1ccc(-n2c(-c3ccc(Br)cc3)c[n+]3c2SC(C)C3)cc1 (centres undefined)	-3.8	-36.6	76.2*	2.1	67.0*	100.1*
COc1ccc2nc(NC(=O)CNS(=O)(=O)c3cccs3)sc2c1	-11.6	-0.3	0.3	2.3	4.5	89.0*
Cc1cc(N/N=C/c2ccc(Cl)cc2)nc(NCc2ccccc2)n1	-0.4	-14.4	-1.8	1.9	5.5	94.0*
CC(C)(C)OC(=O)NCc1n[nH]c(=S)n1C1CC1	-2.1	.	4.3	.	0.3	.
O=C(c1ccc(Cl)c([N+](=O)[O-])c1)N(c1ccccn1)c1ccccn1	-1.2	-3.5	0.1	3.6	2.5	70.3*
Cc1cc(N/N=C/c2ccccc2)nc(NCc2ccccc2)n1	-0.3	-34.2	-1.3	2.5	7.4	87.7*
CN1C(=S)SC(N(O)C(=O)Nc2ccc(Cl)c(Cl)c2)C1(C)C (centres undefined)	-1.5	0.9	5.5	3.0	9.6	12.0
O=C(COc1ccccc1[N+](=O)[O-])Nc1cc(Cl)ccc1C(=O)O	-3.2	-15.8	-2.3	3.5	-2.6	-2.5
OCCC1CN(Cc2ccc(Oc3ncccn3)cc2)CCN1C1CCCCC1 (centres undefined)	1.5	.	-6.5	.	3.1	.
COc1ccc(-c2nc(CN3CCCCC3c3nccn3C)c(C)o2)c(C)c1C (centres undefined)	0.9	-18.1	0.4	3.7	6.3	96.5*
Cc1ccc(C(=O)c2cc([N+](=O)[O-])ccc2N2CCCCC2)c(C)c1	58.8*	96.2*	88.1*	5.9	86.5*	25.9
CN1CCN(c2nc3ccccc3nc2C(C#N)C(=O)OC2CCCCC2)CC1 (centres undefined)	2.3	-4.3	1.6	4.9	7.3	89.7*
Oc1ccc(CNc2ccccc2F)c2cccnc12	-1.2	48.3*	3.1	3.2	1.5	73.1*
CCOC(=O)c1cc2c(ccn2C)n1Cc1ccccc1C	0.4	-0.9	-5.4	4.3	4.0	7.3
Cn1c(N)c(S(=O)(=O)N2CCN(c3ccccc3)CC2)c(=O)n(C)c1=O	-0.2	-15.4	0.2	1.9	3.5	-0.5
C=CCC1(NC(C)c2ccccc2)CCCCC1 (centres undefined)	-1.1	7.0	-3.9	2.5	2.3	56.6*
O=C(N1CCCCC1)N1CCN(C(c2ccccc2)c2ccccc2)CC1	-13.4	.	-1.3	1.7	3.6	9.7
COc1ccccc1/C=N/Nc1cc(N(C)C)nc(N(C)C)n1	-0.4	-1.6	3.8	2.1	5.1	83.6*
CN(CC(=O)Nc1cc(S(=O)(=O)N2CCCC2)ccc1Cl)Cc1cccs1	1.6	.	-1.1	.	0.2	.
CC1CCN(c2ccc(C=O)o2)CC1	0.1	-13.1	0.7	4.1	-0.3	9.0
O=C(CN(Cc1cccs1)C(=O)CNS(=O)(=O)c1ccccc1)NC1CCCC1	-0.2	4.1	0.5	2.0	3.3	-3.8
COc1ccc(CC(=O)OCc2cc(=O)n3cc(Br)ccc3n2)cc1OC	-0.9	-16.6	-3.2	4.2	2.3	-2.7
CSCSC1=C(C#N)C(c2ccc(Cl)cc2)C(C(C)=O)=C(C)N1 (centres undefined)	-0.3	-3.8	1.4	3.6	4.8	65.5*
Cc1ccc(Cl)cc1Nc1nc(-c2sc(NC(=O)C(C)(C)C)nc2C)cs1	2.8	3.7	0.2	1.3	1.0	96.7*
COc1ccc(Nc2ncnc3scc(-c4ccc(OC)cc4)c23)cc1	.	-4.0	1.3	13.1*	5.7	87.8*
SMILES	b-catenin transl	APP transl inh	Ba/F3 V617F tox	MT stabilize HCS	BaF3 parental	L major viab
COC(=O)C1=CN(C(C)C)C=C(C(=O)OC)C1c1cccc(OC)c1	1.9	6.0	-2.0	2.4	3.2	15.3
CCc1cccc(CC)c1N1C(=O)c2cc(N3CCOCC3)c([N+](=O)[O-])cc2C1=O	-4.8	-9.0	1.6	3.1	5.6	84.0*
Cc1nn(CCCC(=O)Nc2cc(Oc3ccc(F)cc3)cc([N+](=O)[O-])c2)c(C)c1[N+](=O)[O-]	0.1	4.9	-1.1	2.8	5.1	100.2*
O=c1[nH]c(=S)n(C2CCCCC2)c(O)c1C=NCCN1CCOCC1	-1.1	.	-5.2	.	1.1	.
COc1ccc(/C=C2\CCc3ccccc3C2=O)cc1Cn1nc(C)cc1C	-10.4	-14.4	-2.8	3.0	4.1	74.3*
CCCOCCOC(=O)c1[nH]c2c(c1C)C(=O)CC(c1cc(OC)ccc1OC)C2 (centres undefined)	3.9	43.9	2.4	11.2*	2.4	3.6
OC(CNCC(c1ccc(Cl)cc1Cl)c1c[nH]c2ccccc12)c1ccccc1 (centres undefined)	-2.9	11.8	2.3	10.7*	7.9	100.3*
CC(=O)Nc1nc(C)c(-c2csc(Nc3ccccn3)n2)s1	0.7	-101.5	-1.6	3.1	0.1	3.9
COc1ccccc1NC(=O)C1=C(C)NC(SCC(=O)Nc2ccc(C(=O)O)cc2)=C(C#N)C1c1cccs1 (centres undefined)	0.2	.	1.5	.	-0.4	.
COc1cccc(/C=C2\CCc3ccccc3C2=O)c1	-3.5	.	-2.9	.	-5.3	.
COc1ccc2nc3oc(C(=O)NC4CCN(Cc5ccccc5)CC4)cc3cc2c1	-0.6	5.0	2.4	3.5	3.5	99.8*
COCc1cc(CN2CCCC2)c(O)c2ncccc12	2.9	20.4	71.8*	4.2	59.4*	100.5*
COc1cccc(CN(c2ccc3c(c2)CCC3)S(=O)(=O)c2ccc(-n3cnnn3)c(OC)c2)c1	-0.6	-1.3	-2.2	2.5	7.3	65.5*
CC(C)C1Nc2ccc(S(=O)(=O)N3CCOCC3)cc2NC1=O (centres undefined)	-1.7	-15.4	1.2	3.4	14.0	-6.5
CC1=Nc2nc(N3CCCCC3)c(C#N)c3c4c(nc(c23)N1)N(c1ccc(C(C)C)cc1)C(=O)C4	1.6	-0.3	-0.6	3.8	4.0	58.7*
C[C@H](NC(=O)c1ccccc1)C(=O)Nc1nc(-c2ccccn2)cs1	-1.5	1.9	0.6	3.0	4.8	13.5
COC(=O)c1cc(Br)c(=O)n(Cc2ccc3c(c2)OCO3)c1	0.9	11.4	-1.9	8.2	-1.6	-4.7
COc1ccc(NS(=O)(=O)c2ccc(Cl)c(NC(=O)c3cccnc3Cl)c2)cc1	0.2	.	-5.5	.	1.7	.
CCOC(=O)N1CCN(C(=O)/C(=C/c2cccc3ccccc23)NC(=O)c2ccc(OC)c(OC)c2)CC1	-2.2	11.8	-0.2	3.1	2.2	-1.9
CC(C)N1CCc2c(sc(NC(=O)CCc3ccccc3)c2C(N)=O)C1	-3.1	-4.7	1.6	1.3	8.1	0.4
COc1ccc(C(=O)Oc2c(CN3CCOCC3)cc(Cl)c3cccnc23)cc1	-6.4	37.6	4.3	2.5	4.2	96.8*
COc1ccc(CNC(=O)Nc2cccc3ccccc23)cc1	.	-8.6	-3.6	1.7	3.0	-1.4
O=C(COc1ccccc1-c1ccccc1)NN=C1CCCC1	-1.3	82.4*	2.8	3.1	5.5	-1.0
